Source: ChEMBL document CHEMBL2311311, “Synthesis and in vitro activity of 1,2,4-triazole-ciprofloxacin hybrids against drug-susceptible and drug-resistant bacteria” (Eur J Med Chem, 2013)
Values after ≈ are worked out from the molar mass of the structure shown.

Legend:
Micrococcus luteus [1] = test: Antimicrobial activity against Micrococcus luteus ATCC 10240 by broth microdilution method; format: functional
Summary of the method: (§1)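 Inocula were saline (0.85% NaCl) suspensions at 0.5 McFarland (150 × 10⁶ CFU/mL). Compounds were first screened by agar dilution on Mueller-Hinton agar, and active ones then went to broth microdilution. MIC is the lowest concentration inhibiting growth. The negative control was medium containing DMSO at the final concentration, without compound.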

Bacillus cereus = test: Antimicrobial activity against Bacillus cereus ATCC 10876 by broth microdilution method; format: functional; summary of the method: as §1
Bacillus subtilis = test: Antimicrobial activity against Bacillus subtilis ATCC 6633 by broth microdilution method; format: functional; summary of the method: as §1
[2] = test system: Staphylococcus epidermidis; test: Antimicrobial activity against Staphylococcus epidermidis ATCC 12228 by broth microdilution method; format: functional; summary of the method: as §1
Staphylococcus aureus [3] = test: Antimicrobial activity against Staphylococcus aureus ATCC 25923 by broth microdilution method; format: functional; summary of the method: as §1
HEK293 = test: Cytotoxicity against HEK293 cells after 48 hrs by MTT assay; format: cell-based; conditions: Homo sapiens, HEK293, 48 h
Summary of the method: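 HEK-293 cells were seeded at 3 × 10⁵ cells/well and pre-incubated 24 h at 37 °C under 5% CO₂. Compounds came from 50 mg/mL DMSO stocks diluted in medium with 2% FBS, at final concentrations of 2–500. Exposure was 48 h at 37 °C with MTT formazan read on a plate reader. EC50 is growth inhibition relative to control cells, given as mean ± SD of three independent experiments.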

Micrococcus luteus [4] = test: Ratio of ciprofloxacin MIC to compound MIC for Micrococcus luteus ATCC 10240 by broth microdilution method; format: functional
Staphylococcus aureus [5] = test: Ratio of MBC to MIC for methicillin-resistant Staphylococcus aureus 14001 by broth microdilution method; format: functional
Summary of the method: (§2)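 Inoculum in sterile saline (0.85% NaCl), adjusted to 0.5 McFarland (150 × 10⁶ CFU/mL). Compounds first screened by agar dilution on Mueller-Hinton agar, then titrated by broth microdilution. Medium with DMSO at the final concentration and no compound served as negative control. MIC is the lowest concentration inhibiting growth. MBC is the lowest concentration giving >99.9% reduction in CFU of the initial inoculum.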

Staphylococcus aureus [6] = test: Antimicrobial activity against methicillin-resistant Staphylococcus aureus 14001 by broth microdilution method; format: functional; summary of the method: as §2
Proteus mirabilis = test: Antimicrobial activity against Proteus mirabilis ATCC 12453 by broth microdilution method; format: functional; summary of the method: as §1
Pseudomonas aeruginosa [7] = test: Antimicrobial activity against Pseudomonas aeruginosa ATCC 9027 by broth microdilution method; format: functional; summary of the method: as §1
Escherichia coli = test: Antimicrobial activity against Escherichia coli ATCC 25922 by broth microdilution method; format: functional; summary of the method: as §1
Pseudomonas aeruginosa [8] = test: Ratio of ciprofloxacin MIC to compound MIC for Pseudomonas aeruginosa ATCC 9027 by broth microdilution method; format: functional
Staphylococcus aureus [9] = test: Ratio of ciprofloxacin MIC to compound MIC for Staphylococcus aureus ATCC 25923 by broth microdilution method; format: functional
[10] = Selectivity ratio of EC50 for HEK293 cells to MIC for methicillin-resistant Staphylococcus aureus 14001; format: functional
Summary of the method: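 HEK-293 cells grown at 37 °C in humidified 5% CO₂ with penicillin and […] streptomycin. Seeded at 3 × 10⁵ cells/well for 24 h. Compounds (50 mg/mL DMSO stock) were diluted in medium with 2% FBS to final 2–500 µg/mL and applied for 48 h at 37 °C. Read-out was MTT formazan. EC50 was taken relative to control-cell growth, mean ± SD of three independent experiments, then divided by the MRSA MIC.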

Staphylococcus aureus [11] = test: Ratio of vancomycin MIC to compound MIC for methicillin-resistant Staphylococcus aureus 14001 by broth microdilution method; format: functional; summary of the method: as §2
Staphylococcus aureus [12] = test: Ratio of ciprofloxacin MIC to compound MIC for methicillin-resistant Staphylococcus aureus 14001 by broth microdilution method; format: functional; summary of the method: as §2

| SMILES | MIC (Micrococcus luteus [1]) [µM] | MIC (Bacillus cereus) [µM] | MIC (Bacillus subtilis) [µM] | MIC [2] [µM] | MIC (Staphylococcus aureus [3]) [µM] | EC50 (HEK293) [µM] | Ratio (Micrococcus luteus [4]) | Ratio (Staphylococcus aureus [5]) | MBC (Staphylococcus aureus [6]) [µM] | MIC (Staphylococcus aureus [6]) [µM] | MIC (Proteus mirabilis) [µM] | MIC (Pseudomonas aeruginosa [7]) [µM] | MIC (Escherichia coli) [µM] | Ratio (Pseudomonas aeruginosa [8]) | Ratio (Staphylococcus aureus [9]) | Ratio [10] | Ratio (Staphylococcus aureus [11]) | Ratio (Staphylococcus aureus [12]) |
| --- | --- | --- | --- | --- | --- | --- | --- | --- | --- | --- | --- | --- | --- | --- | --- | --- | --- | --- |
| CCn1c(-c2cccc(Cl)c2)nn(CN2CCN(c3cc4c(cc3F)c(=O)c(C(=O)O)cn4C3CC3)CC2)c1=S | 0.84 (≈ 0.49 µg/mL) | 0.2 (≈ 0.117 µg/mL) | 0.1 (≈ 0.0583 µg/mL) | 0.84 (≈ 0.49 µg/mL) | 0.84 (≈ 0.49 µg/mL) | 39.7 | 7.5 | 2 | 0.84 (≈ 0.49 µg/mL) | 0.41 (≈ 0.239 µg/mL) | 0.051 (≈ 0.0297 µg/mL) | 0.41 (≈ 0.239 µg/mL) | 0.051 (≈ 0.0297 µg/mL) | – | – | – | – | – |
| CCCCn1c(-c2cccc(Cl)c2)nn(CN2CCN(c3cc4c(cc3F)c(=O)c(C(=O)O)cn4C3CC3)CC2)c1=S | 6.4 (≈ 3.91 µg/mL) | 0.39 (≈ 0.238 µg/mL) | 0.2 (≈ 0.122 µg/mL) | 1.6 (≈ 0.978 µg/mL) | 3.19 (≈ 1.95 µg/mL) | – | – | 1 | 1.6 (≈ 0.978 µg/mL) | 1.6 (≈ 0.978 µg/mL) | 0.098 (≈ 0.0599 µg/mL) | 0.8 (≈ 0.489 µg/mL) | 0.098 (≈ 0.0599 µg/mL) | – | – | – | – | – |
| CCCCCCn1c(-c2cccc(Cl)c2)nn(CN2CCN(c3cc4c(cc3F)c(=O)c(C(=O)O)cn4C3CC3)CC2)c1=S | 3.05 (≈ 1.95 µg/mL) | 0.77 (≈ 0.492 µg/mL) | 0.19 (≈ 0.121 µg/mL) | 1.53 (≈ 0.978 µg/mL) | 1.53 (≈ 0.978 µg/mL) | – | – | 2 | 3.05 (≈ 1.95 µg/mL) | 1.53 (≈ 0.978 µg/mL) | 0.19 (≈ 0.121 µg/mL) | 0.77 (≈ 0.492 µg/mL) | 0.047 (≈ 0.03 µg/mL) | – | – | – | – | – |
| O=C(O)c1cn(C2CC2)c2cc(N3CCN(Cn4nc(-c5cccc(O)c5)n(-c5cccc([N+](=O)[O-])c5)c4=S)CC3)c(F)cc2c1=O | 1.49 (≈ 0.98 µg/mL) | 0.18 (≈ 0.118 µg/mL) | 0.18 (≈ 0.118 µg/mL) | 0.74 (≈ 0.487 µg/mL) | 0.74 (≈ 0.487 µg/mL) | – | – | 2 | 0.74 (≈ 0.487 µg/mL) | 0.36 (≈ 0.237 µg/mL) | 0.023 (≈ 0.0151 µg/mL) | 0.18 (≈ 0.118 µg/mL) | 0.023 (≈ 0.0151 µg/mL) | 4 | – | – | – | – |
| O=C(O)c1cn(C2CC2)c2cc(N3CCN(Cn4nc(-c5cccc(O)c5)n(-c5cccc(I)c5)c4=S)CC3)c(F)cc2c1=O | 1.33 (≈ 0.982 µg/mL) | 0.16 (≈ 0.118 µg/mL) | 0.32 (≈ 0.236 µg/mL) | 0.66 (≈ 0.487 µg/mL) | 0.66 (≈ 0.487 µg/mL) | – | – | 1 | 0.66 (≈ 0.487 µg/mL) | 0.66 (≈ 0.487 µg/mL) | 0.041 (≈ 0.0303 µg/mL) | 0.081 (≈ 0.0598 µg/mL) | 0.041 (≈ 0.0303 µg/mL) | 8 | – | – | – | – |
| O=C(O)c1cn(C2CC2)c2cc(N3CCN(Cn4nc(-c5cccc(O)c5)n(-c5ccc(Cl)cc5Cl)c4=S)CC3)c(F)cc2c1=O | 1.44 (≈ 0.981 µg/mL) | 0.18 (≈ 0.123 µg/mL) | 0.18 (≈ 0.123 µg/mL) | 0.35 (≈ 0.239 µg/mL) | 0.35 (≈ 0.239 µg/mL) | – | – | 2 | 0.71 (≈ 0.484 µg/mL) | 0.35 (≈ 0.239 µg/mL) | 0.022 (≈ 0.015 µg/mL) | 0.088 (≈ 0.06 µg/mL) | 0.044 (≈ 0.03 µg/mL) | 8 | 8.5 | – | – | – |
| O=C(O)c1cn(C2CC2)c2cc(N3CCN(Cn4nc(-c5cccc(O)c5)n(-c5cc(Cl)cc(Cl)c5)c4=S)CC3)c(F)cc2c1=O | 1.44 (≈ 0.981 µg/mL) | 0.18 (≈ 0.123 µg/mL) | 0.18 (≈ 0.123 µg/mL) | 0.35 (≈ 0.239 µg/mL) | 0.72 (≈ 0.491 µg/mL) | 53 | – | 4 | 0.35 (≈ 0.239 µg/mL) | 0.088 (≈ 0.06 µg/mL) | 0.044 (≈ 0.03 µg/mL) | 0.088 (≈ 0.06 µg/mL) | 0.022 (≈ 0.015 µg/mL) | 8 | – | 600 | 8 | 17 |
| O=C(O)c1cn(C2CC2)c2cc(N3CCN(Cn4ncn(-c5cccc(I)c5)c4=S)CC3)c(F)cc2c1=O | 24.2 (≈ 15.6 µg/mL) | 3.02 (≈ 1.95 µg/mL) | 0.37 (≈ 0.239 µg/mL) | 6.05 (≈ 3.91 µg/mL) | 12.1 (≈ 7.81 µg/mL) | – | – | 2 | 12.1 (≈ 7.81 µg/mL) | 6.05 (≈ 3.91 µg/mL) | 0.18 (≈ 0.116 µg/mL) | 1.52 (≈ 0.983 µg/mL) | 0.093 (≈ 0.0601 µg/mL) | – | – | – | – | – |
| Cc1nn(CN2CCN(c3cc4c(cc3F)c(=O)c(C(=O)O)cn4C3CC3)CC2)c(=S)n1-c1cccc(I)c1 | 94.6 (≈ 62.5 µg/mL) | 1.48 (≈ 0.978 µg/mL) | 1.48 (≈ 0.978 µg/mL) | 23.7 (≈ 15.6 µg/mL) | 23.7 (≈ 15.6 µg/mL) | – | – | 1 | 23.7 (≈ 15.6 µg/mL) | 23.7 (≈ 15.6 µg/mL) | 0.74 (≈ 0.489 µg/mL) | 2.95 (≈ 1.95 µg/mL) | 0.36 (≈ 0.238 µg/mL) | – | – | – | – | – |
| CCCc1nn(CN2CCN(c3cc4c(cc3F)c(=O)c(C(=O)O)cn4C3CC3)CC2)c(=S)n1-c1cccc(I)c1 | 182 (≈ 125 µg/mL) | 22.7 (≈ 15.6 µg/mL) | 5.68 (≈ 3.91 µg/mL) | 90.8 (≈ 62.5 µg/mL) | 90.8 (≈ 62.5 µg/mL) | – | – | 1 | 182 (≈ 125 µg/mL) | 182 (≈ 125 µg/mL) | 2.83 (≈ 1.95 µg/mL) | 22.7 (≈ 15.6 µg/mL) | 0.71 (≈ 0.489 µg/mL) | – | – | – | – | – |
